Active and inactive are the calls of the source. No cut-off for these calls is given here.

The test system of data set [1] is Rattus norvegicus. In words: Antifertility activity in 1 to 9 days pregnancy Charles River CD rat assessed as reduction in number of viable fetuses at 25 mg/kg, po. Format: functional. In a few lines:
(§1)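 Adult females (rats: Charles River CD; hamsters: Lakeview LAK/LVG-SVR) kept under reversed light (dark 6 a.m.-6 p.m.). Caged with proven-fertile males at 9:00 a.m.; plug or vaginal sperm at 3:00 p.m. marked day 0. Oral dosing generally days 1-9, groups of five; killed day 11. Living fetuses, resorptions and implantation sites counted against controls. Score by % fewer viable fetuses: A <24%, +1 25-49%, +2 50-74%, +3 75-99%, +4 none living.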

The subject of data set [2] is Rattus norvegicus. In words: Antifertility activity in 1 to 9 days pregnancy Charles River CD rat assessed as abortion of implanted embryos at 25 mg/kg, po qd for 9 days. Format: functional, organism-based. Also noted: dose 25 mg/kg. The gist of the method:
as §1

Data set [3] deals with Rattus norvegicus. Description: Antifertility activity in 1 to 9 days pregnancy Charles River CD rat assessed as reduction in number of viable fetuses at 5 mg/kg, po. Format: functional. The gist of the method: as §1
The subject of data set [4] is Rattus norvegicus. In words: Antifertility activity in 1 to 9 days pregnancy Charles River CD rat assessed as reduction in number of viable fetuses at 50 mg/kg, po. Format: functional. In a few lines:
as §1

Data set [5] has as its system Hamster. In words: Antifertility activity in 1 to 9 days pregnancy hamster assessed as reduction in number of viable fetuses at 50 mg/kg, po. The format is functional, Cricetinae. In a few lines: as §1
For data set [6], the system named is Rhesus monkey. In words: Toxicity in rhesus monkey up to 800 mg/kg, po. The format is organism-based, Macaca mulatta. Also noted: dose 800 mg/kg, route oral. The settings on record: in vivo.
For data set [7], the species on record is Oryctolagus cuniculus. Description: Estrogenic activity in immature rabbit uterus assessed as Clauberg progestational response. Format: functional, tissue-based.
The species named for data set [8] is Rattus norvegicus. Description: Estrogenic activity in adult ovariectomized rat assessed as induction of uterine growth. Format: functional, organism-based.
The species named for data set [9] is Canis familiaris. In words: Effect on mating behavior in spayed dog. The settings on record: Canis lupus familiaris.
The test system of data set [10] is Hamster. Description: Antifertility activity in 1 to 9 days pregnancy hamster assessed as reduction in number of viable fetuses at 10 mg/kg, po. Format: functional, Cricetinae. The gist of the method: as §1
The species named for data set [11] is Rattus norvegicus. Description: Antiestrogenic activity in rat. Format: functional, organism-based.
For data set [12], the species on record is Rattus norvegicus. In words: Estrogenic activity in adult ovariectomized rat. The format is functional, organism-based.
Data set [13] relates to Rattus norvegicus. Description: Antideciduomal activity in pseudopregnant rat administered once in weekly. The format is functional, organism-based.
The species named for data set [14] is Rattus norvegicus. In words: Estrogenic activity in rat assessed as increase of uterine weight. The format is functional, organism-based.
In data set [15] the test system is Hamster. Description: Uterotrophic activity in hamster. Particulars: Cricetinae; Uterus. Format: functional, organism-based.
Data set [16] is filed under the species Rattus norvegicus. Description: Estrogenic activity in adult ovariectomized rat assessed as induction of vaginal opening and cornification. Format: functional, organism-based.
The species named for data set [17] is Rattus norvegicus. Description: Estrogenic activity in immature rat assessed as induction of vaginal opening. Format: functional, organism-based.
For data set [18], the species on record is Rattus norvegicus. Description: Estrogenic activity in immature rat. Format: functional, organism-based.

Take `O=C1C(c2ccccc2)=C(c2ccccc2)C2CC3CCC(C3)[C@@]12N1CCCC1` (some centres not stated): in data set [1], the Activity came to 0%. With `O=C1C(c2ccccc2)=C(c2ccccc2)C2C3CCC(C3)C[C@@]12N1CCCCC1` (some centres not stated), in [2], the outcome was Active. In addition, the Activity in [1] amounted to 100%. In the case of `O=C(/C(=C(\C1=Cc2ccccc2CC1)c1ccccc1)c1ccccc1)N1CCCC1`, the outcome in data set [3] was inactive. Further, in data set [4], the Activity was found to be 100%.

On to `O=C(/C(=C(\C1=CC2CCC1CC2)c1ccccc1)c1ccccc1)N1CCCCC1`, for which the Activity in data set [1] was determined as 0%. On the same count and under the same terms, the same measure for `O=C1C(c2ccc(Cl)cc2)=C(c2ccc(Cl)cc2)[C@H]2C3CCC(C3)[C@@]12N1CCCCC1` (relative stereo): 0%; for `O=C(/C(=C(\C1=CCCc2ccccc21)c1ccccc1)c1ccccc1)N1CCCC1`: 0%. The same measure, in the same setting: the value for `O=S1(=O)C(c2ccccc2)=C(c2ccccc2)C2C3CCC(C3)[C@]21N1CCCC1` (some centres not stated) was 75%. As to `O=C1C(c2ccccc2)=C(c2ccccc2)C2C3CCC(CC3)[C@@]12N1CCCCC1` (some centres not stated), in data set [2], the outcome was Active. Besides, the Activity in data set [1] is 100%. On to `O=C1C(c2ccccc2)=C(c2ccccc2)[C@H]2C3CCC(C3)[C@@]12N1CCCCCC1` (relative stereo), for which the result in data set [2] was Active. In addition, the Activity in data set [5] worked out at 0%; in data set [1] it was 100%. As for `C[C@@]12C(c3ccccc3)=C(c3ccccc3)C(=O)[C@]1(N1CCCC1)C1CCC2C1` (relative stereo), the Activity in data set [3] is recorded as 0%. `O=C1C(c2ccccc2)=C(c2ccccc2)C2C3CC(C4C=CCC43)[C@@]12N1CCCC1` (some centres not stated): in [1], the Activity was 0%. For the compound `O=S1(=O)C(c2ccc(Cl)cc2)=C1c1ccc(Cl)cc1`, the outcome in data set [1] was inactive. Consider `CC(C)=C/C(=C(\C(=O)N1CCCC1)c1ccccc1)c1ccccc1`, for which the outcome in data set [3] was inactive. For the same compound, the Activity in data set [1] is 100%. `O=C1C(c2cccs2)=C(c2cccs2)C2C3CCC(C3)[C@@]12N1CCCCC1` (some centres not stated): the Activity in data set [1] stood at 0%. Still for that read-out and setting: the same measure for `CC1=C(/C(=C(\C(=O)N2CCCC2)c2ccccc2)c2ccccc2)C2CCC1C2` (configuration not stated): 0%. Regarding `CN1CCN([C@]23C(=O)C(c4ccccc4)=C(c4ccccc4)[C@H]2C2CCC3C2)CC1` (relative stereo), the Activity in data set [3] was determined as 75%. The outcome in [2] was Active. For `O=C1C(c2ccc(Cl)cc2)=C(c2ccc(Cl)cc2)[C@H]2C3CCC(C3)[C@@]12N1CCCC1` (relative stereo), the Activity in [1] worked out at 0%. Same read-out and setting: the value for `O=S1(=O)C(c2ccccc2)=C1c1ccccc1` was “inactive”; that for `COc1ccc(-c2c(-c3ccc(OC)cc3)c2=O)cc1` was “inactive”; that for `O=C1C(c2ccccc2)C(c2ccccc2)C2C3CCC(C3)[C@@]12N1CCCC1` (some centres not stated) was 25%. Still for that read-out and setting: the value for `O=C1C(c2ccccc2)=C(c2ccccc2)[C@H]2C3CCC(C3)[C@@]12N1CCOCC1` (relative stereo) was 0%; that for `O=S1(=O)C(c2ccc(Cl)cc2)=C(c2ccc(Cl)cc2)C2C3CCC(C3)[C@]21N1CCCC1` (some centres not stated) was 0%. For `O=C1C(c2ccccc2)=C(c2ccccc2)C2C3CC(C[C@]12N1CCCC1)c1ccccc13` (some centres not stated), the result in data set [2] was Active. Moreover, the Activity in data set [5] turned out to be 25%; in [1], 100%. As to `COc1ccc(C2=C(c3ccc(OC)cc3)[C@H]3C4CCC(C4)[C@@]3(N3CCCC3)C2=O)cc1` (relative stereo), the Activity in [1] was found to be 0%. The same measure, in the same setting: the value for `O=S1(=O)C(c2ccccc2)=C(c2ccccc2)C2C3CCC(C3)[C@]21N1CCCCC1` (some centres not stated) was 100%.

As to `O=C(/C(=C(\C=C1CCCCC1)c1ccccc1)c1ccccc1)N1CCCC1`, the Activity in data set [1] is listed as 0%. In the case of `O=C(/C(=C(\C1=Cc2ccccc2CC1)c1ccccc1)c1ccccc1)N1CCCCC1`, the Activity in [1] is given as 100%. In the case of `O=C1C(c2ccccc2)=C(c2ccccc2)[C@H]2C3CCC(C3)[C@@]12N1CCCCC1` (relative stereo), the Activity result is “Non-toxic” in data set [6], 25% in data set [10], 100% in [5] and 100% in data set [1]. Also, the outcome in data set [7], in [9] and in data set [11] was inactive. Besides, the outcome in data set [8], in data set [2], in data set [12], in data set [13], in data set [14] and in [15] was Active. The outcome in [16], in [17] and in [18] was Active. For the compound `O=C(/C(=C(\C=C1/CC=CCC1)c1ccccc1)c1ccccc1)N1CCCC1`, in [1], the Activity is on record as 0%. Still for that read-out and setting: the value for `O=C(/C(=C(\C1=CC2CCC(C1)C2)c1ccccc1)c1ccccc1)N1CCCCC1` (configuration not stated) was 0%; that for `O=C1C(c2ccccc2)=C(c2ccccc2)C2CCc3ccccc3[C@@]12N1CCCC1` (some centres not stated) was 50%; that for `O=C(/C(=C(\C1=CCCCc2ccccc21)c1ccccc1)c1ccccc1)N1CCCC1` was 0%. Consider `CN(C)[C@]12C(=O)C(c3ccccc3)=C(c3ccccc3)[C@H]1C1CCC2C1` (relative stereo), for which the Activity in [1] is 0%. The same measure, in the same setting: the same measure for `O=c1c(-c2ccc(Cl)cc2)c1-c1ccc(Cl)cc1`: “inactive”. As for `O=C1C(c2ccccc2)=C(c2ccccc2)[C@H]2C3CCC(C3)[C@@]12N1CCCC1` (relative stereo), in data set [2], the outcome was Active. For the same compound, the results for the Activity in data set [5] and in [1] were 0% and 100%, respectively. Turning to `O=c1c(-c2ccccc2)c1-c1ccccc1`, the result in data set [1] was inactive.

The values above are taken from ChEMBL document CHEMBL3272283, “Contraceptive agents from cycloaddition reactions of diarylcyclopropenones and diarylthiirene 1, 1-dioxides” (J Med Chem, 1976).
